PG9 Ab binder – binds the HIV-1 gp120 antibody PG9. AID 624416. 0.43% of 360,000 active. inhibition, % at 6.7 µM. TR-FRET gp120-PG9 antibody binding; in the data active = inhibition above about 8.5%
Rev-erbA mod – modulators of human Rev-erb alpha DNA binding | P20393 | Rev-erbα–FITC-DNA binding, fluorescence polarization, 90 min | 0.79% of 370,000 active | activity, % at 10 µM;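 active = activity above about 14%, limit read from the data; passing the limit was not always enough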;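 also: 0% = DMSO wells with 35 nM protein and 100% = DMSO wells with 750 nM protein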
TbMetRS inhib – blocks T. brucei methionyl-tRNA synthetase activity | purified T. brucei MetRS, ATP depletion, Kinase-Glo luminescence | inhibition, % at 11.9 µM | 0.4% of 360,000 active | AID 624268;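 active = inhibition above a per-plate cutoff of the control wells' mean inhibition plus 3 SD, cut at about 5.5% in these data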;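 also: 0% = DMSO wells median and 100% = median of wells with control inhibitor compound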
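Measured by: Kinase-Glo luciferase luminescence reporting remaining unconsumed ATP. Material: purified T. brucei MetRS enzyme. Doses: 11.9 µM compound single dose, 0.9% DMSO. Medium: HEPES buffer containing pyrophosphatase, BSA, spermine, DTT. Times: 15 min preincubation, 2 h reaction, all 25 °C. Reagent: methionine, ATP and bulk E. coli tRNA.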
Rin1 Abl inh – blocks binding of human Rin1 to Abl; TR-FRET Rin1/Abl binding, biochemical; inhibition, % at 7.35 µM; 0.4% of 360,000 active; AID 588664; in the data active = inhibition above about 5%, passing the limit was not always enough
PG9 bind confirm – PG9 antibody binding, confirmed. AID 651571. shares compounds with PG9 Ab binder. 90% of 1,500 active. inhibition, % at 6.7 µM. TR-FRET PG9 antibody binding, biochemical; in the data active = inhibition above about 9%
PGV04 counter – binds control antibody PGV04 in PG9 binder counter-screen; TR-FRET PGV04 antibody-gp120 binding, biochemical; 95% of 1,500 active; inhibition, % at 6.7 µM; shares compounds with PG9 Ab binder; in the data active = inhibition above about 9.5%
PG9 bind DR – small molecules binding HIV-1 gp120 antibody PG9; shares compounds with PG9 Ab binder; TR-FRET PG9 antibody-gp120 binding inhibition; IC50, µM; 95 tested, under 10 active; AID 651848; in the data active = IC50 below about 10 µM
PGV04 binding DR – counter-screen for PG9 binders: binding to control antibody PGV04 | shares compounds with PG9 Ab binder | TR-FRET binding to control antibody PGV04 | IC50, µM | 20% of 95 active | AID 651937
PG126 DR counter – binds control antibody PG126 in PG9 counter-screen; shares compounds with PG9 Ab binder; TR-FRET binding to antibody PG126, counterscreen; IC50, µM; 20% of 95 active
An asterisk follows results filed as active. Sampled rows, rich in hits. Any-hit rate of the full collection: about 1.8%. Rule as the data show it, unless noted: active = IC50 below about 9 µM; inactive = the rest.

COc1cccc(C2/C(=C(/O)c3ccc4c(c3)OCO4)C(=O)C(=O)N2CCN2CCOCC2)c1 (configuration not stated) was read as PG9 Ab binder 21*, Rev-erbA mod -1, TbMetRS inhib 0, Rin1 Abl inh -16, PG9 bind confirm 31* and PGV04 counter 37*.
COc1ccc(C(=O)COC(=O)CCN=C2NS(=O)(=O)c3ccccc32)c(OC)c1 was read as PG9 Ab binder 17*, Rev-erbA mod 2, TbMetRS inhib 0, Rin1 Abl inh -1, PG9 bind confirm 31* and PGV04 counter 45*.
Screening CC(=O)Nc1ccc(Br)c2ccccc12 returned PG9 Ab binder 11*, Rev-erbA mod -1, TbMetRS inhib 0, Rin1 Abl inh -44, PG9 bind confirm 22* and PGV04 counter 23*.
Screening Cc1nc2ccc(F)cc2cc1C(=O)Nc1ccc(Cl)c(Cl)c1 returned PG9 Ab binder 22*, Rev-erbA mod 12, TbMetRS inhib 0, Rin1 Abl inh 0, PG9 bind confirm 24* and PGV04 counter 32*.
For CCc1ccc(NC(=O)c2ccc(OC)c([N+](=O)[O-])c2)cc1 the results were PG9 Ab binder 1, Rev-erbA mod -2, TbMetRS inhib 1 and Rin1 Abl inh 1.
COc1ccc(C)cc1N(CC(=O)Nc1ccc(S(=O)(=O)N2CCOCC2)cc1)S(C)(=O)=O was read as PG9 Ab binder -1, Rev-erbA mod -1, TbMetRS inhib 0 and Rin1 Abl inh 2.
For COc1ccc(OCCCC(=O)Nc2ccc(S(=O)(=O)N3CCOCC3)cc2)cc1 the results were PG9 Ab binder 0, Rev-erbA mod -3, TbMetRS inhib 0 and Rin1 Abl inh 0.
COC(=O)[C@]12C[C@H](CC(=O)N3CCOCC3)C(=O)N(Cc3ccccc3)C1=C[C@H](COCc1ccccc1)O[C@@H]2C was read as Rev-erbA mod 2.
Screening CN1CCN(C(=O)CCCOc2ccc(Cl)cc2Cl)CC1 returned PG9 Ab binder 1, Rev-erbA mod -3, TbMetRS inhib 2 and Rin1 Abl inh -5.
NC(=O)c1c(NC(=O)c2ccccc2)sc2c1CCC2 was read as PG9 Ab binder -2, Rev-erbA mod -4, TbMetRS inhib 2 and Rin1 Abl inh -1.
O=C(c1ccc2ccccc2c1)c1cccc(F)c1C(=O)O was read as PG9 Ab binder 13*, Rev-erbA mod -5, TbMetRS inhib 0, Rin1 Abl inh -14, PG9 bind confirm 12* and PGV04 counter 17*.
For O=C(Nc1ccc(Br)c2ccccc12)c1ccc2ccccc2c1O the results were PG9 Ab binder 36*, Rev-erbA mod 5, TbMetRS inhib 0, Rin1 Abl inh -7, PG9 bind confirm 31* and PGV04 counter 37*.
Screening O=C(Nc1ccc2c(c1)OCO2)C1CCN(c2ccc(S(=O)(=O)N3CCOCC3)cc2)CC1 returned PG9 Ab binder 16*, Rev-erbA mod 0, TbMetRS inhib 0, Rin1 Abl inh -1, PG9 bind confirm 27*, PGV04 counter 25*, PG9 bind DR >67, PGV04 binding DR inactive and PG126 DR counter inactive.
Screening OCCNc1ncnc2c1ncn2[C@H]1CN(Cc2ccncc2)C[C@@H](CO)O1 returned PG9 Ab binder 1, Rev-erbA mod 1, TbMetRS inhib 0 and Rin1 Abl inh 0.
Screening CSCCC(Nc1ncnc2ccc(Br)cc12)C(=O)O (configuration not stated) returned PG9 Ab binder 13*, Rev-erbA mod 2, TbMetRS inhib -1, Rin1 Abl inh -58, PG9 bind confirm 20* and PGV04 counter 20*.
Cc1cc(C(=O)N(C)CC(=O)Nc2ccc(Cl)c(C(F)(F)F)c2)no1 was read as PG9 Ab binder 1, Rev-erbA mod -1, TbMetRS inhib 0 and Rin1 Abl inh -3.
Screening Nc1nc(-c2ccc(Cl)cc2)nnc1-c1ccc(Br)cc1 returned PG9 Ab binder 13*, Rev-erbA mod 11, TbMetRS inhib 2, Rin1 Abl inh 4, PG9 bind confirm 16* and PGV04 counter 58*.
